For 15 compounds, Activity and IC50 results are on record in ChEMBL document CHEMBL4699550, “Isolation of Picrotoxanes from Austrobuxus carunculatus Using Taxonomy-Based Molecular Networking” (J Nat Prod, 2020).

Assay [1] deals with HCT-116. The assay can be described thus: Antiproliferative activity against human HCT-116 cells assessed as reduction in cell viability at 1 uM after 72 hrs by CellTiter Glo assay. In kind it is functional, cell-based. (In general: Cellular ATP, detected with luciferase, serves as a proxy for viable cell number.)
The test system of assay [2] is U-87 MG. The assay can be described thus: Antiproliferative activity against human U87 cells assessed as reduction in cell viability at 1 uM after 72 hrs by CellTiter Glo assay. In kind it is functional, cell-based. As to conditions: U-87MG ATCC.
The test system of assay [3] is A549. The assay can be described thus: Antiproliferative activity against human A549 cells assessed as reduction in cell viability at 1 uM after 72 hrs by CellTiter Glo assay. It is filed as functional, cell-based.
Assay [4] deals with A549. The assay can be described thus: Antiproliferative activity against human A549 cells assessed as reduction in cell viability after 72 hrs by CellTiter Glo assay. To be noted: A549, 72 h. It is filed as functional, cell-based. The procedure, abridged:
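A549 cells (ATCC) grown in RPMI 1640 with 10% FCS and 1% L-glutamine at 37 °C under 5% CO2. Seeded at 3 × 10³ cells/well and cultured 24 h, then given 10 final concentrations from serial dilution in medium; vehicle controls. After 72 h, viability read by CellTiter-Glo luminescence. Run in triplicate; IC50 from four- or five-parameter logistic fits.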

In assay [5] the test system is U-87 MG. The assay can be described thus: Antiproliferative activity against human U87 cells assessed as reduction in cell viability at 10 uM after 72 hrs by CellTiter Glo assay. As to conditions: U-87MG ATCC. In kind it is functional, cell-based.
Assay [6] has as its system A549. The assay is described as follows: Antiproliferative activity against human A549 cells assessed as reduction in cell viability at 10 uM after 72 hrs by CellTiter Glo assay. It is filed as functional, cell-based.
For assay [7], the system named is HCT-116. The assay can be described thus: Antiproliferative activity against human HCT-116 cells assessed as reduction in cell viability at 10 uM after 72 hrs by CellTiter Glo assay. In kind it is functional, cell-based.
Assay [8] relates to U-87 MG. The assay is described as follows: Antiproliferative activity against human U87 cells assessed as reduction in cell viability after 72 hrs by CellTiter Glo assay. In kind it is functional, cell-based, U-87MG ATCC. The procedure, abridged:
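U87-MG glioblastoma cells (ATCC) grown in DMEM with 10% FCS and 1% L-glutamine at 37 °C under 5% CO2. Seeded at 3 × 10³ cells/well, cultured 24 h, then treated at 10 final concentrations serially diluted in medium; vehicle-treated controls. CellTiter-Glo luminescence read after 72 h. Triplicate runs; IC50 from four- or five-parameter logistic curves.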

Assay [9] has as its system HCT-116. The assay can be described thus: Antiproliferative activity against human HCT-116 cells assessed as reduction in cell viability after 72 hrs by CellTiter Glo assay. To be noted: HCT-116, 72 h. In kind it is functional, cell-based. The procedure, abridged: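 HCT-116 (ATCC) grown in McCoy's 5A with 10% FCS, 1% L-glutamine, 37 °C, 5% CO2. Seeded 3 × 10³ cells/well; after 24 h treated with 10 final concentrations by serial dilution in medium; vehicle controls; triplicate. Luminescent viability read-out after 72 h, reagent 15 min. IC50 from four- or five-parameter logistic fit of dose-response curves.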

Activity calls are given as the source filed them. The rule behind the calls is not given here.

In general, IC50 refers to the midpoint of a concentration-inhibition curve.

Turning to `C=C(C)[C@@H]1[C@H]2OC(=O)[C@@H]1[C@]1(O)[C@H]3O[C@H]3[C@]3(C[C@@H]([C@H](C)OC(=O)CCCCCCCCCCC)C(=O)O3)[C@]1(C)[C@@H]2O`, the result in the assay with HCT-116 [1], with U-87 MG [2] and in the assay with A549 [3] was inactive.
Take `C=C(C)[C@@H]1[C@H]2OC(=O)[C@@H]1[C@]1(O)[C@H]3O[C@H]3[C@]3(C[C@@H]([C@H](C)O)C(=O)O3)[C@]1(C)[C@@H]2OC(=O)CCCCCCCCCCC`: the figures for the 50% inhibitory concentration (IC50) in the assay on A549 [4] and in the assay with U-87 MG [8] were 5.8 µM and 0.7 µM, respectively. The result in the assay on U-87 MG [5], with A549 [6] and with HCT-116 [7] was Active. The result in the assay with HCT-116 [1], in the assay on U-87 MG [2] and in the assay with A549 [3] was inactive.
As to `C=C(C)[C@@H]1[C@H]2OC(=O)[C@@H]1[C@]1(O)[C@H]3O[C@H]3[C@]3(CO3)[C@]1(C)[C@@H]2OC(=O)CCCCCCCCCCC`, the outcome in the assay on U-87 MG [5], in the assay on A549 [6] and with HCT-116 [7] was Active. For the same compound, the result in the assay with HCT-116 [1], in the assay on U-87 MG [2] and in the assay with A549 [3] was inactive.
In the case of `C=C(C)[C@@H]1[C@H]2OC(=O)[C@@H]1[C@]1(O)[C@H]3O[C@H]3[C@]3(C[C@](O)([C@H](C)OC)C(=O)O3)[C@]1(C)[C@@H]2O`, the outcome in the assay on HCT-116 [1], in the assay on U-87 MG [2] and in the assay with A549 [3] was inactive.
Take `C=C(C)[C@@H]1[C@H]2OC(=O)[C@@H]1[C@]1(O)[C@H]3O[C@H]3[C@]3(CO3)[C@]1(C)[C@@H]2O`: the result in the assay on HCT-116 [1], in the assay with U-87 MG [2] and in the assay with A549 [3] was inactive.
With `C=C(C)[C@@H]1[C@H]2OC(=O)[C@@H]1[C@]1(O)[C@H]3O[C@H]3[C@]3(C[C@H]([C@H](C)OC(=O)CCCCCCCCCCCCC)C(=O)O3)[C@]1(C)[C@@H]2O`, the outcome in the assay with HCT-116 [1], in the assay on U-87 MG [2] and in the assay with A549 [3] was inactive.
For the compound `C=C(C)[C@@H]1[C@H]2OC(=O)[C@@H]1[C@]1(O)[C@H]3O[C@H]3[C@]3(C[C@H]([C@H](C)OC(=O)CCCCCCCCCCCCCCC)C(=O)O3)[C@]1(C)[C@@H]2O`, the outcome in the assay with HCT-116 [1], with U-87 MG [2] and in the assay with A549 [3] was inactive.
Regarding `COc1cccc2c1C(=O)c1c(O)c3c(c(O)c1C2=O)C[C@@](O)(C(=O)CO)C[C@@H]3O[C@H]1C[C@H](N)[C@H](O)[C@H](C)O1` [DOXORUBICIN], the 50% inhibitory concentration (IC50) in the assay on A549 [4] was 90 µM; in the assay on HCT-116 [9], 56.6 µM; with U-87 MG [8], 99.6 µM.
As for `C=C(C)[C@@H]1[C@H]2OC(=O)[C@@H]1[C@]1(O)[C@H]3O[C@H]3[C@]3(C[C@H]([C@H](C)OC(=O)CCCCCCCCCCC)C(=O)O3)[C@]1(C)[C@@H]2O`, the outcome with HCT-116 [1], with U-87 MG [2] and in the assay with A549 [3] was inactive.
`CO[C@@H](C)[C@@]1(O)C[C@@]2(OC1=O)[C@@H]1O[C@@H]1[C@@]1(O)[C@H]3C(=O)O[C@H]([C@H]3C(C)C)[C@@H](O)[C@]12C`: the result in the assay with HCT-116 [1], with U-87 MG [2] and with A549 [3] was inactive.
For the compound `C=C(C)[C@@H]1[C@H]2OC(=O)[C@@H]1[C@]1(O)[C@H]3O[C@H]3[C@]3(C[C@@H]([C@H](C)OC(=O)CCCCCCCCC)C(=O)O3)[C@]1(C)[C@@H]2O`, the result in the assay on HCT-116 [1], in the assay on U-87 MG [2] and with A549 [3] was inactive.
Regarding `C=C(C)[C@@H]1[C@H]2OC(=O)[C@@H]1[C@]1(O)[C@H]3O[C@H]3[C@]3(C/C(=C\C)C(=O)O3)[C@]1(C)[C@@H]2O`, the result in the assay with HCT-116 [1], in the assay on U-87 MG [2] and in the assay with A549 [3] was inactive.
Regarding `CCCCCCCCCC(=O)O[C@@H]1[C@@H]2OC(=O)[C@@H]([C@@H]2C(C)C)[C@]2(O)[C@H]3O[C@H]3[C@]3(C[C@](O)([C@H](C)OC)C(=O)O3)[C@]12C`, the half-inhibitory concentration (IC50) in the assay with A549 [4] worked out at 5.8 µM; with U-87 MG [8], 0.7 µM. In addition, the result in the assay with U-87 MG [5], in the assay on A549 [6] and in the assay with HCT-116 [7] was Active. Also, the result in the assay with HCT-116 [1], in the assay with U-87 MG [2] and with A549 [3] was inactive.
As to `C=C(C)[C@@H]1[C@H]2OC(=O)[C@@H]1[C@]1(O)[C@H]3O[C@H]3[C@]3(C[C@H]([C@H](C)OC(=O)CCCCCCCCC)C(=O)O3)[C@]1(C)[C@@H]2O`, the outcome in the assay with HCT-116 [1], in the assay with U-87 MG [2] and in the assay on A549 [3] was inactive.
For the compound `C=C(C)[C@@H]1[C@H]2OC(=O)[C@@H]1[C@]1(O)[C@H]3O[C@H]3[C@]3(C[C@@H]([C@H](C)O)C(=O)O3)[C@]1(C)[C@@H]2O`, the result with HCT-116 [1], in the assay with U-87 MG [2] and in the assay with A549 [3] was inactive.
